Our source for the inhibition, Activity and Ke(app) values is ChEMBL document CHEMBL3600355, “The importance of the 6- and 7-positions of tetrahydroisoquinolines as selective antagonists for the orexin 1 receptor” (Bioorg Med Chem, 2015).

Activity calls are given as the source filed them. No cut-off for these calls is given here.

Common to all, as to type: functional, cell-based
Experiment [1] addresses T1, Orexin receptor type 2 (Homo sapiens) (UniProt O43614).
T1 sequence (whole entry): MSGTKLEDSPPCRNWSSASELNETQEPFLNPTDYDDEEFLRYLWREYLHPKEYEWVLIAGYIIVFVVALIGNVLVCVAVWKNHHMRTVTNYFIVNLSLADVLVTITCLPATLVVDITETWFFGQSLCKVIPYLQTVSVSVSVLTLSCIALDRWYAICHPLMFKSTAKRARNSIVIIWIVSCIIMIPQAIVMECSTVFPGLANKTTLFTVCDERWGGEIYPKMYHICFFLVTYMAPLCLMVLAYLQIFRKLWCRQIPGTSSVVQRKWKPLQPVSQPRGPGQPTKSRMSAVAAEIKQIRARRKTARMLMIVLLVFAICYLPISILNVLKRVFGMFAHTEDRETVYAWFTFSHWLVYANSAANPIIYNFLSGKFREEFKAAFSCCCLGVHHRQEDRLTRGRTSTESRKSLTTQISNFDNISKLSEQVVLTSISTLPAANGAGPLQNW
The experiment can be described thus: Antagonist activity at human OX2 receptor expressed in CHO-RD-HGA16 cells assessed as inhibition of orexin-A-induced calcium mobilization at 10 uM preincubated for 15 mins followed by orexin-A addition measured every 1.52 secs over 60 secs by calcium 5 dye-based fluorescence assay relative to control. The gist of the method:
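OX2 stable CHO-RD-HGA16 cells, Calcium 5 dye-loaded, were pre-incubated 15 min at 37°C with compound at 10 μM before orexin A addition. Calcium fluorescence was read every 1.52 s for 60 s and percent inhibition of the orexin A response recorded.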

The target in experiment [2] is T2, Orexin/Hypocretin receptor type 1 (Homo sapiens) (UniProt O43613).
T2 sequence (whole entry): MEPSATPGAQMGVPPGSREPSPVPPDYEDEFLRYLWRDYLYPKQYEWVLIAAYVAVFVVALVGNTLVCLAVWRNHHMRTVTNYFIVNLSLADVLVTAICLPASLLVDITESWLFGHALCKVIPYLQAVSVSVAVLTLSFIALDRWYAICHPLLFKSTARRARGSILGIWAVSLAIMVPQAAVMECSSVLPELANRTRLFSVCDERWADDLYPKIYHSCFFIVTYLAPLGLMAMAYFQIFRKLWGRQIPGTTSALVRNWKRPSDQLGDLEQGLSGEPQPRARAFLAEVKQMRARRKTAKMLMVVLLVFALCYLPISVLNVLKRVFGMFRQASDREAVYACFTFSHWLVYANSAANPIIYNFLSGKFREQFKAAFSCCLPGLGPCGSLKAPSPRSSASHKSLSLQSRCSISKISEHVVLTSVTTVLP
The experiment can be described thus: Agonist activity at human OX1 receptor expressed in CHO-RD-HGA16 cells assessed as induction of calcium mobilization at 10 uM measured every 1.52 secs over 60 secs by calcium 5 dye-based fluorescence assay. The method in brief: (§1)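 Stable CHO-RD-HGA16 lines overexpressing human OX1 or OX2, plated overnight at 25,000 cells/well, 37°C, 5% CO2. Loaded 45 min with Calcium 5 dye in HBSS/20 mM HEPES/2.5 mM probenecid, pH 7.4. Compound tested alone at 10 μM; fluorescence (ex 485/em 525 nm) read every 1.52 s for 60 s.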

The target of experiment [3] is T1, Orexin receptor type 2 (Homo sapiens). Kind of experiment: Agonist activity at human OX2 receptor expressed in CHO-RD-HGA16 cells assessed as induction of calcium mobilization at 10 uM measured every 1.52 secs over 60 secs by calcium 5 dye-based fluorescence assay. The method in brief:
as §1

Experiment [4] deals with T2, Orexin/Hypocretin receptor type 1 (Homo sapiens). The experiment can be described thus: Competitive antagonist activity at human OX1 receptor expressed in CHO-RD-HGA16 cells assessed as inhibition of orexin-A-induced calcium mobilization preincubated for 1 hr followed by orexin-A addition measured every 1.52 secs over 60 secs by calcium 5 dye-based fluorescence assay. The method in brief:
(§2)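 Curve-shift assay in human OX1 CHO-RD-HGA16 cells, with antagonist–receptor pre-incubation lengthened to 45 min or 1 hr before orexin A addition. Calcium 5 fluorescence was monitored, and each point is a composite of at least three experiments in duplicate.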
(In general: Calcium assays in cells follow changes in intracellular calcium, usually with a dye or a luminescent sensor.)

Experiment [5] shares this target. Kind of experiment: Competitive antagonist activity at human OX1 receptor expressed in CHO-RD-HGA16 cells assessed as inhibition of orexin-A-induced calcium mobilization preincubated for 45 mins followed by orexin-A addition measured every 1.52 secs over 60 secs by calcium 5 dye-based fluorescence assay. The method in brief: as §2
For experiment [6] the target is unchanged. Kind of experiment: Insurmountable antagonist activity at human OX1 receptor expressed in CHO-RD-HGA16 cells assessed as inhibition of orexin-A-induced calcium mobilization preincubated for 15 mins followed by orexin-A addition measured every 1.52 secs over 60 secs by calcium 5 dye-based fluorescence assay. The gist of the method: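 Human OX1 or OX2 stable CHO-RD-HGA16 cells were dye-loaded with Calcium 5, then given a single compound concentration for 15 min at 37°C. Orexin A serial dilutions were added at 19 s and fluorescence read every 1.52 s over 60 s. Orexin A EC50 curves were run with and without compound and fitted to a three-parameter logistic. Apparent Ke was taken from the right-shift; three independent experiments in duplicate, N=2 where Ke >10 μM.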

Experiment [7] has the same target. Kind of experiment: Competitive antagonist activity at human OX1 receptor expressed in CHO-RD-HGA16 cells assessed as inhibition of orexin-A-induced calcium mobilization compound treated simultaneous with orexin-A by fluorescence assay. The gist of the method: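 Antagonist and orexin A were added simultaneously to Calcium 5-loaded human OX1 CHO-RD-HGA16 cells, with calcium mobilization curve-shift measured. Data are composites of at least three experiments in duplicate.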

Take `CCOC(=O)CNc1ccc2c(c1)CCN(CC(=O)NCc1ccccc1)C2Cc1ccc(OC)c(OC)c1` (configuration not stated): in experiment [1], the inhibition (in general, how much of the control response was suppressed) is under 50%. Besides, the result in experiment [2] and in experiment [3] was inactive.
Take `CCCCCN(C)c1ccc2c(c1)CCN(CC(=O)NCc1ccccc1)C2Cc1ccc(OC)c(OC)c1` (configuration not stated): the inhibition in experiment [1] is under 50%.
The same measure, in the same setting: next, `CCCOc1ccc2c(c1)CCN(CC(=O)NCc1ccccc1)C2Cc1ccc(OC)c(OC)c1` (configuration not stated): under 50%.
As for `COc1ccc(CC2c3ccc(NC(=O)Nc4ccccc4)cc3CCN2CC(=O)NCc2ccccc2)cc1OC` (configuration not stated), in experiment [1], the inhibition is under 50%.
Turning to `CCCCCCN(C)c1ccc2c(c1)CCN(CC(=O)NCc1ccccc1)C2Cc1ccc(OC)c(OC)c1` (configuration not stated), the inhibition in experiment [1] was under 50%.
With `CCOC(=O)CCCNc1ccc2c(c1)CCN(CC(=O)NCc1ccccc1)C2Cc1ccc(OC)c(OC)c1` (configuration not stated), the result in experiment [2] and in experiment [3] was inactive.
As for `COc1ccc(CC2c3ccc(N(C)Cc4ccccc4)cc3CCN2CC(=O)NCc2ccccc2)cc1OC` (configuration not stated), the inhibition in experiment [1] was under 50%.
Same read-out and setting: next, `COc1ccc(CC2c3ccc(NCCCCOc4ccccc4)cc3CCN2CC(=O)NCc2ccccc2)cc1OC` (configuration not stated): under 50%.
The same measure, in the same setting: in the case of `COc1ccc(CC2c3ccc(NC(C)=O)cc3CCN2CC(=O)NCc2ccccc2)cc1OC` (configuration not stated) it was under 50%.
In the case of `CCOC(=O)CCCOc1ccc2c(c1)CCN(CC(=O)NCc1ccccc1)C2Cc1ccc(OC)c(OC)c1` (configuration not stated), in experiment [1], the inhibition is under 50%. Further, in experiment [4], the Ke(app) was determined as 1000 nM. In addition, the inhibition entry in experiment [5], in experiment [6] and in experiment [7] was “Active” throughout. In addition, the result in experiment [2] and in experiment [3] was inactive.
Take `COc1ccc(CC2c3ccc(NCC(=O)N(C)C)cc3CCN2CC(=O)NCc2ccccc2)cc1OC` (configuration not stated): in experiment [1], the inhibition is under 50%.
`COc1ccc(CC2c3ccc(OCc4ccccc4)cc3CCN2CC(=O)NCc2ccccc2)cc1OC` (configuration not stated): the inhibition in experiment [1] is under 50%.
Same read-out and setting: next, `COc1ccc(CC2c3ccc(OC(C)C)cc3CCN2CC(=O)NCc2ccccc2)cc1OC` (configuration not stated): under 50%; `COc1ccc(CC2c3ccc(NCCN4CCCCC4)cc3CCN2CC(=O)NCc2ccccc2)cc1OC` (configuration not stated): under 50%.
For `COc1ccc(CC2c3ccc(OCC(F)(F)F)cc3CCN2CC(=O)NCc2ccccc2)cc1OC` (configuration not stated), the inhibition in experiment [1] was under 50%.
The same measure, in the same setting: next, `COc1ccc(CC2c3ccc(N4CCCCC4)cc3CCN2CC(=O)NCc2ccccc2)cc1OC` (configuration not stated): under 50%; `COc1ccc(CC2c3ccc(NCc4ccncc4)cc3CCN2CC(=O)NCc2ccccc2)cc1OC` (configuration not stated): under 50%.
Same read-out and setting: next, `COc1ccc(CC2c3ccc(N(C)CC4CC4)cc3CCN2CC(=O)NCc2ccccc2)cc1OC` (configuration not stated): under 50%; `CCOC(=O)CCCCCCNc1ccc2c(c1)CCN(CC(=O)NCc1ccccc1)C2Cc1ccc(OC)c(OC)c1` (configuration not stated): under 50%.
The same measure, in the same setting: next, `CCCNc1ccc2c(c1)CCN(CC(=O)NCc1ccccc1)C2Cc1ccc(OC)c(OC)c1` (configuration not stated): under 50%.
Consider `COc1ccc2c(c1)C(Cc1ccc(OC)c(OC)c1)N(CC(=O)NCc1ccccc1)CC2` (configuration not stated), for which the outcome in experiment [2] and in experiment [3] was inactive.
As for `COc1ccc(CC2c3ccc(NC(C)C)cc3CCN2CC(=O)NCc2ccccc2)cc1OC` (configuration not stated), the inhibition in experiment [1] is under 50%.
Still for that read-out and setting: in the case of `COc1ccc(CC2c3ccc(NCC4CC4)cc3CCN2CC(=O)NCc2ccccc2)cc1OC` (configuration not stated) it was under 50%.
`COc1ccc(CCNc2ccc3c(c2)CCN(CC(=O)NCc2ccccc2)C3Cc2ccc(OC)c(OC)c2)cc1OC` (configuration not stated): the inhibition in experiment [1] is under 50%. The inhibition entry in experiment [4], in experiment [6] and in experiment [7] was “Active” throughout. Also, in experiment [5], the Ke(app) was found to be 2180 nM.
As for `COc1ccc(CC2c3ccc(NCCCc4ccccc4)cc3CCN2CC(=O)NCc2ccccc2)cc1OC` (configuration not stated), the inhibition in experiment [1] is under 50%.
Still for that read-out and setting: next, `CCOC(=O)C(C)Nc1ccc2c(c1)CCN(CC(=O)NCc1ccccc1)C2Cc1ccc(OC)c(OC)c1` (configuration not stated): under 50%.
With `COc1ccc(CC2c3ccc(N4CCCC4)cc3CCN2CC(=O)NCc2ccccc2)cc1OC` (configuration not stated), the inhibition in experiment [1] was under 50%.
As for `CCCN(CCC)c1ccc2c(c1)CCN(CC(=O)NCc1ccccc1)C2Cc1ccc(OC)c(OC)c1` (configuration not stated), in experiment [1], the inhibition is under 50%.
Same read-out and setting: in the case of `CCOC(=O)CCCCCCOc1ccc2c(c1)CCN(CC(=O)NCc1ccccc1)C2Cc1ccc(OC)c(OC)c1` (configuration not stated) it was under 50%; in that of `COC(=O)CCCCNc1ccc2c(c1)CCN(CC(=O)NCc1ccccc1)C2Cc1ccc(OC)c(OC)c1` (configuration not stated), under 50%; in that of `COc1ccc(CC2c3ccc(NCc4cccnc4)cc3CCN2CC(=O)NCc2ccccc2)cc1OC` (configuration not stated), under 50%.
Consider `COc1ccc(CC2c3ccc(NCCCC(=O)OC(C)(C)C)cc3CCN2CC(=O)NCc2ccccc2)cc1OC` (configuration not stated), for which the inhibition in experiment [1] is under 50%. The Ke(app) in experiment [4] was 1010 nM. In addition, the inhibition entry in experiment [5], in experiment [6] and in experiment [7] was “Active” throughout.
In the case of `CCOC(=O)CCNc1ccc2c(c1)CCN(CC(=O)NCc1ccccc1)C2Cc1ccc(OC)c(OC)c1` (configuration not stated), the inhibition in experiment [1] is under 50%. For the same molecule, the outcome in experiment [2] and in experiment [3] was inactive.
Consider `COc1ccc(CC2c3ccc(OS(=O)(=O)c4ccccc4)cc3CCN2CC(=O)NCc2ccccc2)cc1OC` (configuration not stated), for which the inhibition in experiment [1] was under 50%.
Same read-out and setting: in the case of `CCCCCCNC(=O)Nc1ccc2c(c1)CCN(CC(=O)NCc1ccccc1)C2Cc1ccc(OC)c(OC)c1` (configuration not stated) it was under 50%; in that of `COc1ccc(CC2c3ccc(NS(C)(=O)=O)cc3CCN2CC(=O)NCc2ccccc2)cc1OC` (configuration not stated), under 50%; in that of `COc1ccc(CC2c3ccc(NCc4ccccc4)cc3CCN2CC(=O)NCc2ccccc2)cc1OC` (configuration not stated), under 50%.
Same read-out and setting: in the case of `CCCCCCNc1ccc2c(c1)CCN(CC(=O)NCc1ccccc1)C2Cc1ccc(OC)c(OC)c1` (configuration not stated) it was under 50%.
Same read-out and setting: in the case of `COc1ccc(CC2c3ccc(N(C)C)cc3CCN2CC(=O)NCc2ccccc2)cc1OC` (configuration not stated) it was under 50%.
With `CCCN(C)c1ccc2c(c1)CCN(CC(=O)NCc1ccccc1)C2Cc1ccc(OC)c(OC)c1` (configuration not stated), the inhibition in experiment [1] was under 50%. In addition, the outcome in experiment [2] and in experiment [3] was inactive.
With `CCCCOc1ccc2c(c1)C(Cc1ccc(OC)c(OC)c1)N(CC(=O)NCc1ccccc1)CC2` (configuration not stated), in experiment [1], the inhibition was under 50%. Besides, the result in experiment [2] and in experiment [3] was inactive.
In the case of `COc1ccc(CC2c3ccc(NC(=O)c4ccccc4)cc3CCN2CC(=O)NCc2ccccc2)cc1OC` (configuration not stated), the inhibition in experiment [1] is under 50%.
Still for that read-out and setting: in the case of `CCCCCNc1ccc2c(c1)CCN(CC(=O)NCc1ccccc1)C2Cc1ccc(OC)c(OC)c1` (configuration not stated) it was under 50%.
